Results collected from several papers.
Each line is one published result; the experiments were not run side by side.
CDK4 with cyclin D1: Cyclin-dependent kinase 4, with cyclin D1 (CDK4, Homo sapiens, UniProt P11802)
SLC22A8: Organic anion transporter 3 (SLC22A8, Homo sapiens, UniProt Q8TCC7)
OSBP: Oxysterol-binding protein 1 (OSBP, Homo sapiens, UniProt P22059)

| Compound | target | assay | system | setting | endpoint | result |
| --- | --- | --- | --- | --- | --- | --- |
| CN(C)C(=O)c1cc2cnc(Nc3cc(C(=O)O)cc(-c4ccc5c(=O)cc(N6CCOCC6)oc5c4)c3)nc2n1C1CCCC1 | CDK4 with cyclin D1 | enzyme activity, inhibitor, radiometric | – | – | IC50 | 7.85 µM |
| Nc1nc2c(ncn2[C@@H]2O[C@H](COP(=O)(O)OP(=O)(O)OP(=O)(O)O)[C@@H](O)[C@H]2O)c(=O)[nH]1 | GTPase KRas (KRAS, Homo sapiens, UniProt P01116, Q61H) | binding | – | – | Kd | 0.118 µM |
| O=C(O)c1ccc2nc(-c3cc(Cl)cc(Cl)c3)oc2c1 | SLC22A8 | transporter uptake, inhibitor | HEK293 | pH 7.4 | Ki | 2.36 µM |
| CCOc1ccc(C(=O)CC(SCc2ccccc2)C(=O)O)cc1 (centres unmarked) | OSBP | ligand displacement, FP | – | – | Ki | > 1000 µM |
| CN(C)C(=O)c1cc2cnc(Nc3cc(C(F)(F)F)c(-c4ccc5c(=O)cc(N6CCOCC6)oc5c4)cn3)nc2n1C1CCCC1 | CDK4 with cyclin D1 | enzyme activity, inhibitor, radiometric | – | – | IC50 | > 10 µM |
| CSC[C@H]1O[C@@H](n2cnc3c(N)ncnc32)[C@H](O)[C@@H]1O | tapT (Escherichia coli, UniProt Q47319) | binding, ITC | – | – | Kd | 150 µM |
| CN(C)C(=O)c1cc2cnc(Nc3cc(C(=O)O)cc(-c4cccc5c(=O)cc(N6CCOCC6)oc45)c3)nc2n1C1CCCC1 | CDK4 with cyclin D1 | enzyme activity, inhibitor, radiometric | – | – | IC50 | > 10 µM |
| CCOc1ccc(C(=O)CC(SCc2ccc(Br)cc2)C(=O)O)cc1 (centres unmarked) | OSBP | ligand displacement, FP | – | – | Ki | 459 µM |
| C[S+](CC[C@H](N)C(=O)O)C[C@H]1O[C@@H](n2cnc3c(N)ncnc32)[C@H](O)[C@@H]1O (some centres unmarked) | tapT (Escherichia coli, UniProt Q47319, D137A) | binding, ITC | – | – | Kd | 590 µM |
| C=CC(=O)N1C[C@H](Nc2ncnc3[nH]ccc23)CC[C@@H]1C | SLC22A8 | transporter uptake, inhibitor | HEK293 | pH 7.4 | Ki | 41 µM |
| CCOc1ccc(C(=O)CC(SCc2ccc(Cl)cc2)C(=O)OC)cc1 (centres unmarked) | OSBP | ligand displacement, FP | – | – | Ki | > 1000 µM |
| CN(C)C(=O)c1cc2cnc(Nc3ccc(C(=O)NCCCCCCOc4cccc5c4C(=O)N(C4CCC(=O)NC4=O)C5=O)cc3)nc2n1C1CCCC1 (centres unmarked) | Cyclin-dependent kinase 4 (CDK4, Homo sapiens, UniProt P11802) | binding, competition with immobilised ligand | – | – | Kd | < 0.2 µM |
| CCOc1ccc(C(=O)CC(SCc2ccc(OC)cc2)C(=O)O)cc1 (centres unmarked) | OSBP | ligand displacement, FP | – | – | Ki | 549 µM |
| CN(C)C(=O)c1cc2cnc(Nc3cccc(-c4cccc5c(=O)cc(N6CCOCC6)oc45)c3)nc2n1C1CCCC1 | CDK4 with cyclin D1 | enzyme activity, inhibitor, radiometric | – | – | IC50 | 0.336 µM |
